Values after ≈ are worked out from the molar mass of the structure shown.
Experiments:
[1] = tested on: Mycobacterium tuberculosis; test: Antimycobacterial activity against Mycobacterium tuberculosis H37Rv ATCC 27294 assessed as reduction in bacterial cell growth incubated for 7 days by microplate alamar blue assay; assay type: functional; conditions: H37Rv ATCC 27294, 168 h
Summary of the method: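 MABA: H37Rv or clinical MDR isolates (resistant to INH and RFP, Beijing Chest Hospital patients) grown to late log phase in 7H9 with glycerol, Tween 80 and ADC, washed, filtered and frozen. Two-fold compound dilutions with 2 × 10⁵ CFU per well, 37 °C; Alamar blue plus Tween 80 added on day 7, fluorescence (ex 530/em 590) read after 16–24 h. MIC = lowest concentration giving ≥90% fluorescence reduction versus mean of bacterium-only controls; RIF and INH as positive controls.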

[2] = Cytotoxicity against African green monkey Vero cells assessed as reduction in cell viability; assay type: cell-based; conditions: chlorocebus sabaeus
[3] = tested on: Mycobacterium tuberculosis; test: Antituberculosis activity against Mycobacterium tuberculosis H37Rv infected in BALB/C mouse assessed as colony forming unit in lungs at 25 mg/kg, po administered once daily via gavage for 5 days per week for 3 weeks starting from 10 days post-infection (reference value: 6.44 +/- 0.34); assay type: functional
[4] = Mutagenicity in Salmonella typhimurium TA100 in absence of S9 fraction by mini-Ames test; assay type: toxicity; conditions: salmonella enterica subsp. enterica serovar typhimurium
[5] = MRT in ICR mouse at 25 mg/kg, po measured upto 24 hrs by HPLC analysis; assay type: ADME, organism-based; conditions: in vivo
Summary of the method: (§1)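 Female SPF ICR mice, 18–22 g, fasted overnight, 3 per group; single oral dose 25 mg/kg as suspension in 0.5% CMC. Jugular vein blood drawn at 0.25, 0.5, 1, 2, 4, 6, 8 and 24 h; serum deproteinised with acetonitrile, dried, redissolved and quantified by HPLC. AUC, t1/2, Cmax and Tmax taken directly from concentration–time data.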

[6] = Tmax in ICR mouse at 25 mg/kg, po measured upto 24 hrs by HPLC analysis; assay type: ADME, organism-based; conditions: in vivo; summary of the method: as §1
[7] = Half life in ICR mouse at 25 mg/kg, po measured upto 24 hrs by HPLC analysis; assay type: ADME, organism-based; conditions: in vivo; summary of the method: as §1
CYP2C9 = CYP2C9 (Homo sapiens, UniProt P11712); test: Inhibition of CYP2C9 (unknown origin); assay type: ADME
Chain of CYP2C9 (P11712 whole entry): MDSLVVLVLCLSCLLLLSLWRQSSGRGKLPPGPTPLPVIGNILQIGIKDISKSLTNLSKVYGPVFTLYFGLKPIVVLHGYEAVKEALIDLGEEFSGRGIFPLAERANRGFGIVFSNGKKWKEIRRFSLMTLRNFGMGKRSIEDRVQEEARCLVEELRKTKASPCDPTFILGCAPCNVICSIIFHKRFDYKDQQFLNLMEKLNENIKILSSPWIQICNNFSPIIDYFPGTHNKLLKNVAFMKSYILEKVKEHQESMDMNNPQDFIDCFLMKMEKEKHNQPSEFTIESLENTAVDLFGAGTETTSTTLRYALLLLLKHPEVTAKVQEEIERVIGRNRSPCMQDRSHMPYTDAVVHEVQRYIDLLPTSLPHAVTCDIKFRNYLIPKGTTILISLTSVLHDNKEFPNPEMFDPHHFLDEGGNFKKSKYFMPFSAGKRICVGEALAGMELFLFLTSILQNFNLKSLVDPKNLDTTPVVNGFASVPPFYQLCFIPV

[8] = tested on: Mycobacterium tuberculosis; test: Antimycobacterial activity against Mycobacterium tuberculosis H37Rv assessed as reduction in bacterial cell growth at 32 ug/ml by Low-oxygen recovery assay; assay type: functional
CYP1A2 = biological target: T1, CYP1A2 (Homo sapiens, UniProt P05177); test: Inhibition of CYP1A2 (unknown origin); assay type: ADME
T1 sequence (P05177 whole entry): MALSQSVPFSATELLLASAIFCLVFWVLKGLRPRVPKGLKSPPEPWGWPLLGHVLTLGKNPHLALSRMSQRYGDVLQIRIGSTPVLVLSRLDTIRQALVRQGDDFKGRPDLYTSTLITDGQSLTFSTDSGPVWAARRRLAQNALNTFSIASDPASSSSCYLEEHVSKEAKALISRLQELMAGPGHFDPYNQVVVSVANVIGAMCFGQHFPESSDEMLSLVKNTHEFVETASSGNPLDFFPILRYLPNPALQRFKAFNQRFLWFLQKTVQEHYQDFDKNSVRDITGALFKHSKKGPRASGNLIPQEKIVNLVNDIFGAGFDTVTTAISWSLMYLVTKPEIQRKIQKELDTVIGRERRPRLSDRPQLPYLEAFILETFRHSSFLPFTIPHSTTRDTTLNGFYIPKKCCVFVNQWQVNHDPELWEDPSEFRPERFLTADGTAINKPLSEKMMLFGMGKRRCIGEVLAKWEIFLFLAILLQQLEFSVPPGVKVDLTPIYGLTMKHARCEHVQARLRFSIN

CYP2D6 = CYP2D6 (Homo sapiens, UniProt P10635); test: Inhibition of CYP2D6 (unknown origin); assay type: ADME
Chain of CYP2D6 (P10635 whole entry): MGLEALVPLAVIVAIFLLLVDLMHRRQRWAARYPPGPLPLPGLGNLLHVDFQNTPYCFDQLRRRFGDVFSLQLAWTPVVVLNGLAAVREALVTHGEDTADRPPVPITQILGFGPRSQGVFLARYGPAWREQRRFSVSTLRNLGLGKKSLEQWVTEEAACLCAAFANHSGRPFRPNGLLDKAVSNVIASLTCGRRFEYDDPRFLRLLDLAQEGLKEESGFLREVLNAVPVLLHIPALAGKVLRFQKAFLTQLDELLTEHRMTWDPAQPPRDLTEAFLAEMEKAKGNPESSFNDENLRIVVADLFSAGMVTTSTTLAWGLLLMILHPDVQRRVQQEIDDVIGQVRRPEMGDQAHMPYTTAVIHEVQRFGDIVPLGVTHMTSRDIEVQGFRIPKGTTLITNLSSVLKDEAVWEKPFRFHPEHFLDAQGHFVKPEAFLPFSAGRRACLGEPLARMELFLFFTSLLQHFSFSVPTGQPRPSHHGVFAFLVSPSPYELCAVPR

[9] = tested on: Mycobacterium tuberculosis; test: Antimycobacterial activity against Mycobacterium tuberculosis H37Rv assessed as reduction in bacterial cell growth by Low-oxygen recovery assay; assay type: functional
[10] = Mutagenicity in Salmonella typhimurium TA102 in absence of S9 fraction by mini-Ames test; assay type: toxicity; conditions: salmonella enterica subsp. enterica serovar typhimurium
[11] = Acute toxicity in Sprague-Dawley rat assessed as death at 2 g/kg, po measured continuously for first 4 hrs followed by every 1 hr for next 24 hrs and subsequent 8 hrs interval for 7 days; assay type: organism-based; conditions: in vivo, 2000 mg/kg
Summary of the method: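 SD rats, 180–220 g, randomised, ten per group, food withheld overnight. Single oral dose of 2 g/kg suspended in 5% CMC; controls given vehicle only. Watched continuously for 4 h, hourly for the next 24 h, then every 8 h through day 7 for deaths or changes. Read-out is survivors/total at 7 days.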

[12] = Mutagenicity in Salmonella typhimurium TA102 in presence of S9 fraction by mini-Ames test; assay type: toxicity, subcellular; conditions: salmonella enterica subsp. enterica serovar typhimurium
[13] = tested on: Mycobacterium tuberculosis; test: Antituberculosis activity against Mycobacterium tuberculosis H37Rv infected in BALB/C mouse assessed as reduction in log10CFU in lungs at 25 mg/kg, po administered once daily for 5 days per week for a total of 3 weeks started on day 10 post-infection; assay type: functional
[14] = AUC (0 to infinity) in ICR mouse at 25 mg/kg, po measured upto 24 hrs by HPLC analysis; assay type: ADME, organism-based; set-up: dose 25 mg/kg, time infinity, route oral; conditions: in vivo; summary of the method: as §1
CYP3A4 = CYP3A4 (Homo sapiens, UniProt P08684); test: Inhibition of CYP3A4 (unknown origin); assay type: ADME
Chain of CYP3A4 (P08684 whole entry): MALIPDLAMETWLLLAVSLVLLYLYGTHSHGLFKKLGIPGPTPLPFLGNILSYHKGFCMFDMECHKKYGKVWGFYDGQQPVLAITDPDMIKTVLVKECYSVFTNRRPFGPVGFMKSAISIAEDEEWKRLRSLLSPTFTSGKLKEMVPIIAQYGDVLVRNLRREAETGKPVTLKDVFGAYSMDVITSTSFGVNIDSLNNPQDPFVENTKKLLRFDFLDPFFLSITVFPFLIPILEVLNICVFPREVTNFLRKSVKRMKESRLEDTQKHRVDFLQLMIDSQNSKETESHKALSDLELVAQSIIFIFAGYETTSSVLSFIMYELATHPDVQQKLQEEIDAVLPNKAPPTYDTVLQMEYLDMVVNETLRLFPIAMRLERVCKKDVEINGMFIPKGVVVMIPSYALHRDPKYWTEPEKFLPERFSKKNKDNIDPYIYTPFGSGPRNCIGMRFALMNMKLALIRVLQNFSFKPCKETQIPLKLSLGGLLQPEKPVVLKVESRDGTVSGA

[15] = Cmax in ICR mouse at 25 mg/kg, po measured upto 24 hrs by HPLC analysis; assay type: ADME, organism-based; set-up: dose 25 mg/kg, route oral; conditions: in vivo; summary of the method: as §1
[16] = Mutagenicity in Salmonella typhimurium TA100 in presence of S9 fraction by mini-Ames test; assay type: toxicity, subcellular; conditions: salmonella enterica subsp. enterica serovar typhimurium
Cytochrome P450 2C19 = Cytochrome P450 2C19 (Homo sapiens, UniProt P33261); test: Inhibition of CYP2C19 (unknown origin); assay type: ADME
Chain of Cytochrome P450 2C19 (P33261 whole entry): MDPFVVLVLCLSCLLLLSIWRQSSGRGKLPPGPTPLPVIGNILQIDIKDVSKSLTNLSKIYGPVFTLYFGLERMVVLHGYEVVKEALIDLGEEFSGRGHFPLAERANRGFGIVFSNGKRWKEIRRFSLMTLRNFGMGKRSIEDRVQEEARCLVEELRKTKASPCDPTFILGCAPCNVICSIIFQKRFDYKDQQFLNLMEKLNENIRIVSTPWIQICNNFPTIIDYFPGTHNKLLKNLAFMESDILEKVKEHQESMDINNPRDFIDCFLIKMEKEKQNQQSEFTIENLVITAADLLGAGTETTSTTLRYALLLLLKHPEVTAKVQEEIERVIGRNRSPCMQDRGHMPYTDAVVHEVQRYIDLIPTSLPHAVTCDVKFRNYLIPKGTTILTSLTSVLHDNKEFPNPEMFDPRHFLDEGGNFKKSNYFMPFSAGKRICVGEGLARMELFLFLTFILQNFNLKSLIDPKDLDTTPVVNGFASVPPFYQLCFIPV

[17] = biological target: Voltage-gated inwardly rectifying potassium channel KCNH2 (Homo sapiens, UniProt Q12809); test: Inhibition of human ERG transfected in HEK293 cells by whole-cell patch clamp method; assay type: cell-based; conditions: hek293
Chain of Voltage-gated inwardly rectifying potassium channel KCNH2 (Q12809 whole entry): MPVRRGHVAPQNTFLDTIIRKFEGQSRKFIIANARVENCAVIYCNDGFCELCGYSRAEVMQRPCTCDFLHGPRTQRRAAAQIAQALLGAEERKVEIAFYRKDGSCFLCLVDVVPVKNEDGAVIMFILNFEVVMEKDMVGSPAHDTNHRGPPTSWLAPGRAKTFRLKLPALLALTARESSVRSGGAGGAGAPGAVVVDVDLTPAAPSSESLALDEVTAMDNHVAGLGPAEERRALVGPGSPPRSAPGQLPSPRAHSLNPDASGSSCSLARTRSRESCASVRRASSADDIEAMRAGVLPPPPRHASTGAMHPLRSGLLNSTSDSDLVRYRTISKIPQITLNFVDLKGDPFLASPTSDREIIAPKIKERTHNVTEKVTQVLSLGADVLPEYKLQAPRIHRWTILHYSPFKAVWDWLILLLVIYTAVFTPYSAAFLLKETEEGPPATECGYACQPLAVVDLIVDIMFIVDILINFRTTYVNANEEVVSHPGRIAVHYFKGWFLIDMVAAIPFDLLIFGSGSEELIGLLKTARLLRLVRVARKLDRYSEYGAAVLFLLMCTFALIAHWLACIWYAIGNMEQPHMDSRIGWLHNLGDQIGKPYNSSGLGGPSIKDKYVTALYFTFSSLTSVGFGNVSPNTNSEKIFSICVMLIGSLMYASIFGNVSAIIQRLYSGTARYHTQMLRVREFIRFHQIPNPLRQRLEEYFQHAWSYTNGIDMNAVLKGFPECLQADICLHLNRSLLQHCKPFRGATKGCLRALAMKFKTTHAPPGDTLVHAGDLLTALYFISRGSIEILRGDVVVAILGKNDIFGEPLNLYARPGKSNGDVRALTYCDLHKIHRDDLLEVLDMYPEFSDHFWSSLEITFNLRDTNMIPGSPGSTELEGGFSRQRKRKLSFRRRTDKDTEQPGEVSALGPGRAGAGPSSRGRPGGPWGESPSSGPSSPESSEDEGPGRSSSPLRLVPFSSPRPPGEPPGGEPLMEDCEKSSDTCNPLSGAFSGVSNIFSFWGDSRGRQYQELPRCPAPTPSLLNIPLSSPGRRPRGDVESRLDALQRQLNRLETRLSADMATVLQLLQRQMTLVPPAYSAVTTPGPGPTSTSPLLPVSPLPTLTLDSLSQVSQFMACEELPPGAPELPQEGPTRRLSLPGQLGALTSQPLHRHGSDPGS

Row | Compound | MIC90 [1] [µg/mL] | CC50 [2] [µg/mL] | further results
1 | CCO/N=C(\C)CN1CCN(c2nc(=O)c3cc(C(F)(F)F)cc([N+](=O)[O-])c3s2)CC1 | < 0.016 | > 64 | 
2 | C/C(CN1CCN(c2nc(=O)c3cc(C(F)(F)F)cc([N+](=O)[O-])c3s2)CC1)=N\OCc1ccccc1 | < 0.016 | > 64 | 
3 | CCON=C1CCC(CN2CCN(c3nc(=O)c4cc(C(F)(F)F)cc([N+](=O)[O-])c4s3)[C@@H](C)C2)CC1 (some centres not stated) | < 0.016 | > 64 | 
4 | CON=C1CCC(CN2CCN(c3nc(=O)c4cc(C(F)(F)F)cc([N+](=O)[O-])c4s3)C[C@@H]2C)CC1 (some centres not stated) | < 0.016 | > 64 | 
5 | CO/N=C(\C)CCN1CCN(c2nc(=O)c3cc(C(F)(F)F)cc([N+](=O)[O-])c3s2)CC1 | < 0.016 | > 64 | 
6 | CON=C1CCC(CN2CCN(c3nc(=O)c4cc(C(F)(F)F)cc([N+](=O)[O-])c4s3)C[C@H]2C)CC1 (some centres not stated) | < 0.016 | > 64 | 
7 | CON=C1CCC(CN2CCN(c3nc(=O)c4cc(C(F)(F)F)cc([N+](=O)[O-])c4s3)[C@@H](C)C2)CC1 (some centres not stated) | < 0.016 | > 64 | 
8 | CCO/N=C(\C)CN1CCC2(CCN(c3nc(=O)c4cc(C(F)(F)F)cc([N+](=O)[O-])c4s3)CC2)C1 | 0.029 (≈ 0.0565 µM) |  | 
9 | CCON=C1CCC(CN2CCN(c3nc(=O)c4cc(C(F)(F)F)cc([N+](=O)[O-])c4s3)C[C@H]2C)CC1 (some centres not stated) | < 0.016 | > 64 | 
10 | CON=C1CC(CN2CCN(c3nc(=O)c4cc(C(F)(F)F)cc([N+](=O)[O-])c4s3)CC2C)C1 (configuration not stated) | 0.056 (≈ 0.115 µM) |  | 
11 | C/C(CCN1CCC2(CCN(c3nc(=O)c4cc(C(F)(F)F)cc([N+](=O)[O-])c4s3)CC2)C1)=N/OCc1ccccc1 | 0.119 (≈ 0.202 µM) |  | 
12 | CO/N=C(\C)CN1CCC2(CCN(c3nc(=O)c4cc(C(F)(F)F)cc([N+](=O)[O-])c4s3)CC2)C1 | 0.085 (≈ 0.17 µM) |  | 
13 | CO/N=C(\C)CN1CCN(c2nc(=O)c3cc(C(F)(F)F)cc([N+](=O)[O-])c3s2)CC1 | 0.037 (≈ 0.0831 µM) |  | 
14 | CON=C1CCC(CN2CCN(c3nc(=O)c4cc(C(F)(F)F)cc([N+](=O)[O-])c4s3)[C@H](C)C2)CC1 (some centres not stated) | 0.023 (≈ 0.0448 µM) |  | 
15 | CCON=C1CC(CN2C(C)CN(c3nc(=O)c4cc(C(F)(F)F)cc([N+](=O)[O-])c4s3)CC2C)C1 (configuration not stated) | 0.056 (≈ 0.109 µM) |  | 
16 | CCON=C1CCC(CN2CCN(c3nc(=O)c4cc(C(F)(F)F)cc([N+](=O)[O-])c4s3)C[C@@H]2C)CC1 (some centres not stated) | < 0.016 | > 64 | 
17 | CON=C1CC(CN2CCN(c3nc(=O)c4cc(C(F)(F)F)cc([N+](=O)[O-])c4s3)CC2)C1 (configuration not stated) | 0.023 (≈ 0.0488 µM) |  | 

Row | Compound | MIC90 [1] [µg/mL] | CC50 [2] [µg/mL] | further results
18 | CON=C1CCC(CN2CC(C)N(c3nc(=O)c4cc(C(F)(F)F)cc([N+](=O)[O-])c4s3)CC2C)CC1 (configuration not stated) | 0.031 (≈ 0.0588 µM) |  | 
19 | CCON=C1CCC(CN2C(C)CN(c3nc(=O)c4cc(C(F)(F)F)cc([N+](=O)[O-])c4s3)CC2C)CC1 (configuration not stated) | < 0.016 | 60.5 (≈ 112 µM) | 
20 | CCO/N=C(\C)CCN1CCN(c2nc(=O)c3cc(C(F)(F)F)cc([N+](=O)[O-])c3s2)CC1 | < 0.016 | > 64 | 
21 | CCON=C1CCC(CN2CCN(c3nc(=O)c4cc(C(F)(F)F)cc([N+](=O)[O-])c4s3)[C@H](C)C2)CC1 (some centres not stated) | < 0.016 | > 64 | 
22 | CCON=C1CC(CN2CCN(c3nc(=O)c4cc(C(F)(F)F)cc([N+](=O)[O-])c4s3)CC2C)C1 (configuration not stated) | 0.052 (≈ 0.104 µM) |  | 
23 | CCON=C1CC(CN2CCN(c3nc(=O)c4cc(C(F)(F)F)cc([N+](=O)[O-])c4s3)CC2)C1 (configuration not stated) | < 0.016 | > 64 | 
24 | CON=C1CC(CN2C(C)CN(c3nc(=O)c4cc(C(F)(F)F)cc([N+](=O)[O-])c4s3)CC2C)C1 (configuration not stated) | 0.066 (≈ 0.132 µM) |  | 
25 | CCON=C1CCC(CN2CCN(c3nc(=O)c4cc(C(F)(F)F)cc([N+](=O)[O-])c4s3)CC2C)CC1 (configuration not stated) | < 0.016 | > 64 | 
26 | CON=C1CCC(CN2CCN(c3nc(=O)c4cc(C(F)(F)F)cc([N+](=O)[O-])c4s3)CC2C)CC1 (configuration not stated) | < 0.016 | > 64 | 
27 | CCO/N=C(/C)CCN1CCC2(CCN(c3nc(=O)c4cc(C(F)(F)F)cc([N+](=O)[O-])c4s3)CC2)C1 | 0.241 (≈ 0.457 µM) |  | 
28 | CCON=C1CCC(CN2CCN(c3nc(=O)c4cc(C(F)(F)F)cc([N+](=O)[O-])c4s3)CC2)CC1 (configuration not stated) | < 0.016 | > 64 | Activity [3]: 2 log10CFU; Activity [4]: Non-Toxic; MRT [5]: 2.3 h; Tmax [6]: 0.25 h; half-life [7]: 2.29 h; IC50 (CYP2C9): > 10 µM; inhibition at 32 µg/mL [8]: 79%; IC50 (CYP1A2): > 10 µM; IC50 (CYP2D6): > 10 µM; MIC [9]: > 32 µg/mL; Activity [10]: Non-Toxic; Activity [11]: Non-Toxic; Activity [12]: Non-Toxic; Activity [13]: 4.44 log10CFU; AUC(0-inf) [14]: 40600 ng·h/mL; IC50 (CYP3A4): > 10 µM; Cmax [15]: 15200 ng/mL; Activity [16]: Non-Toxic; IC50 (Cytochrome P450 2C19): > 10 µM; IC50 [17]: 38.9 µM
29 | C/C(CCN1CCN(c2nc(=O)c3cc(C(F)(F)F)cc([N+](=O)[O-])c3s2)CC1)=N\OCc1ccccc1 | < 0.016 | > 64 | 
30 | CO/N=C(/C)CCN1CCC2(CCN(c3nc(=O)c4cc(C(F)(F)F)cc([N+](=O)[O-])c4s3)CC2)C1 | 0.469 (≈ 0.913 µM) |  | 
31 | CON=C1CCC(CN2C(C)CN(c3nc(=O)c4cc(C(F)(F)F)cc([N+](=O)[O-])c4s3)CC2C)CC1 (configuration not stated) | < 0.016 | > 64 | 
32 | NNC(=O)c1ccncc1 [ISONIAZID] | 0.031 (≈ 0.226 µM) |  | Activity [3]: 1.76 log10CFU
33 | CO[C@H]1/C=C/O[C@@]2(C)Oc3c(C)c(O)c4c(O)c(c(/C=N/N5CCN(C)CC5)c(O)c4c3C2=O)NC(=O)/C(C)=C\C=C\[C@H](C)[C@H](O)[C@@H](C)[C@@H](O)[C@@H](C)[C@H](OC(C)=O)[C@@H]1C [RIFAMPIN] | 0.078 (≈ 0.0948 µM) |  | 
